Measurements collected from several papers.
Lines come from different studies, so protocols differ.
Target: Cytoplasmic tyrosine-protein kinase BMX (BMX, Homo sapiens, UniProt P51813)
Residues used in one study (P51813 1-675): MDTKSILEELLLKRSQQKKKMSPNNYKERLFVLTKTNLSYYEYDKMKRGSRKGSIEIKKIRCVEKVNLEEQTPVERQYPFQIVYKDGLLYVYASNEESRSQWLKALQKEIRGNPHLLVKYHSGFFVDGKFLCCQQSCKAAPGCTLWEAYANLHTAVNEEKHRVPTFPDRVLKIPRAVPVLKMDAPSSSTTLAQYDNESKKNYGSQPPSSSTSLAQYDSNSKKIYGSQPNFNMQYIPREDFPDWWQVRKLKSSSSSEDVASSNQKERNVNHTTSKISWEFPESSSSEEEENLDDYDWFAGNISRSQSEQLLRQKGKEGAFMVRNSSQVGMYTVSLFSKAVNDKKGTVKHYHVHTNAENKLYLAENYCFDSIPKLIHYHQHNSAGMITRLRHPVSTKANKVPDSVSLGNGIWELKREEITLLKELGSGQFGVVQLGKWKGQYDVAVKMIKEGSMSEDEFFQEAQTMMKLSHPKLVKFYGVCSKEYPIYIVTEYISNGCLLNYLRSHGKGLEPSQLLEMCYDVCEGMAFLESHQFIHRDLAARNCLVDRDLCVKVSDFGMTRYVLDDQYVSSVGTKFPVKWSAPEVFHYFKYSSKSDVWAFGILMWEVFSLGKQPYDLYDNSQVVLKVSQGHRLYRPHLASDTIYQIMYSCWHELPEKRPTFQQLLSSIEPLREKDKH

O=C(Nc1cnn(-c2csc(C(=O)NC3COC3)c2)c1)Nc1ccccc1Cl  remaining activity (enzyme activity, inhibitor; 5 µM): 106%
O=C(Nc1cnc(Oc2ccc(F)cc2)nc1)N1CCc2ncccc2[C@@H]1c1ccc(F)cc1  remaining binding (cell-free assay, competition with immobilised ligand; 1 µM): 94%
COc1cc2c(N3CCN(C(=O)Nc4ccc(OC(C)C)cc4)CC3)ncnc2cc1OCCCN1CCCCC1  remaining signal (cell-free assay; 0.5 µM): 109%
c1ccc(N2CCN(Cc3nc4ccccc4[nH]3)CC2)nc1  remaining binding (cell-free assay, competition with immobilised ligand; 1 µM): 100%
CC(C)[C@H](CO)Nc1nc(Nc2cc(N)cc(Cl)c2)c2ncn(C(C)C)c2n1  remaining activity (enzyme activity, inhibitor; 0.5 µM): 81.9%
CCN(CC)CCNC(=O)c1c(C)[nH]c(/C=C2\C(=O)Nc3ccc(F)cc32)c1C  inhibition (enzyme activity, inhibitor; 0.3 µM): -1%
N#CC1c2c([nH]c3c(Cl)c(Cl)ccc23)C(=O)NC12CCCCC2 (racemic)  ΔTm (thermal stability, DSF; 10 µM): -0.1 °C
Fc1ccc(-c2nc3n(c2-c2ccncc2)CCS3)cc1  remaining activity (enzyme activity, inhibitor; 0.5 µM): 104%
CN(c1ccnc(CNc2nc(Nc3ccc4c(c3)CC(=O)N4)ncc2C(F)(F)F)n1)S(C)(=O)=O  remaining binding (cell-free assay, competition with immobilised ligand; 1 µM): 80%
CNC(=O)c1cc(Oc2ccc(NC(=O)Nc3ccc(Cl)c(C(F)(F)F)c3)cc2)ccn1  inhibition (enzyme activity, inhibitor; 10 µM): 9%
COc1cc2nccc(Oc3ccc(NC(=S)NC(=O)c4ccccc4C)cc3)c2cc1OC  remaining activity (enzyme activity, inhibitor; 0.5 µM): 30.6%
O=C(Nc1ccc(Oc2ccc(F)cc2)cc1)N1CCc2ncccc2[C@H]1c1ccc(F)cc1  remaining binding (cell-free assay, competition with immobilised ligand; 1 µM): 100%
Cc1ccc(C(=O)NCc2ccsc2)cc1C#Cc1cn(C(C)C)c2ncnc(N)c12  activity vs control (enzyme activity, inhibitor; 1 µM): 2%
Cn1cncc1C1=CN(c2ncnc3[nH]cnc23)CCS1  inhibition (enzyme activity, inhibitor, radiometric; 2 µM): 40%
CCC1(CC)NC(=O)c2c(c3ccc(Cl)c(Cl)c3n2C)C1C#N (stereo not shown)  ΔTm (thermal stability, DSF; 10 µM): 0.1 °C
COc1cc2ncnc(Nc3ccc(Oc4ccccc4)cc3C)c2cc1OC  inhibition (enzyme activity, inhibitor; 1 µM): 35%
C[S+]([O-])c1ccc(-c2nc(-c3ccncc3)c(-c3ccc(F)cc3)[nH]2)cc1 (stereo not shown)  remaining signal (cell-free assay; 0.5 µM): 94.4%
CCCS(=O)(=O)Nc1ccc(F)c(C(=O)c2c[nH]c3ncc(-c4ccc(Cl)cc4)cc23)c1F  inhibition (enzyme activity, inhibitor; 1 µM): < 20%
CC1=C(C#N)[C@@H](c2ccc3[nH]nc(C)c3c2)C(C#N)=C(c2ccc(Cl)cc2)N1  remaining binding (cell-free assay, competition with immobilised ligand; 1 µM): 100%
Cn1c2c(Cl)c(Cl)ccc2c2cc[nH]c(=O)c21  ΔTm (thermal stability, DSF; 10 µM): 0 °C
N#CCCc1ccc2c(c1)-c1[nH]c3ccc([N+](=O)[O-])cc3c1CC(=O)N2  remaining signal (cell-free assay; 0.5 µM): 99.5%
FC(F)(F)c1ccc2c(c1)nc(-c1cccnc1)n2C1CC1  remaining binding (cell-free assay, competition with immobilised ligand; 1 µM): 100%
Cn1c2c(c3ccccc31)C(C#N)C(C)(C)NC2=O (stereo not shown)  ΔTm (thermal stability, DSF; 10 µM): -0.4 °C
Cc1ccc(Nc2nccc(N(C)c3ccc4c(C)n(C)nc4c3)n2)cc1S(N)(=O)=O  inhibition (enzyme activity, inhibitor; 10 µM): 70%
c1nc2c(Nc3ccc4c(c3)OCCO4)nc(Nc3ccc4c(c3)OCCO4)nc2[nH]1  activity vs control (enzyme activity, inhibitor; 10 µM): 9.7%
CS(=O)(=O)c1cc(C2(NC(=O)c3cncc4c3cnn4-c3ccc(F)cc3)CC2)ccn1  remaining binding (cell-free assay, competition with immobilised ligand; 1 µM): 100%
Cn1c2c(c3ccc(Cl)c(Cl)c31)C(C#N)C(C)(C)NC2=O (stereo not shown)  ΔTm (thermal stability, DSF; 10 µM): -0.1 °C
Oc1ccc(-c2nc(-c3ccncc3)c(-c3ccc(F)cc3)[nH]2)cc1  remaining signal (cell-free assay; 0.5 µM): 93.9%
CN(C)C1CCN(CC#Cc2nn(C3CCCC3)c3nc(NCc4ccccc4)ncc23)C1 (stereo not shown)  inhibition (enzyme activity, inhibitor, FRET; 10 µM): 14%
Cc1nccc(COC(=O)N2C[C@@H]3[C@@H](CNC(=O)c4ccc5[nH]nnc5c4)[C@@H]3C2)n1  remaining binding (cell-free assay, competition with immobilised ligand; 1 µM): 88%
O=C1NC(=O)c2cc(Nc3ccc(F)cc3)c(Nc3ccc(F)cc3)cc21  remaining signal (cell-free assay; 0.5 µM): 95.3%
